Experimental data as given in paper PMC11827156 (Malaria Journal, 2025).
“Also recorded” adds a separate entry of the source. Read-outs that look alike come from different tables or passages of the source. Values belong to the compound of their own block, whether it stands above or below them.

How the values were obtained:
P. falciparum = settings: read-out: IC50, antimalarial activity; cited from earlier work
P. falciparum 3D7 [1] = assay type: cell-based, Plasmodium falciparum
[2] = system: Plasmodium falciparum 3D7; test: Drug effects on erythrocytic cycle phases in synchronized cultures; assay type: cell-based; settings: for ring phase parasites at the 36 h time point / parasitaemia at the 36 h time point: 150 nM added 12 h after synchronization, n = 3; for ring phase parasites at the 36 h time point: % parasitaemia; for parasites developed into schizonts at the 24 h time point: added at 0 h, control 18%
In short: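 Sorbitol-synchronized P. falciparum 3D7 at 1% parasitaemia and 2% haematocrit received test compound (150 nM), chloroquine (150 nM) or 0.1% DMSO at 0, 12 or 24 h post-synchronization. Samples were taken at 12, 24, 36 and 48 h and stained for 30 min in HEPES-buffered Hank's with 1 µM Hoechst and […] thiazole orange. Flow cytometry gated rings, trophozoites and schizonts on DNA/RNA signal. Data are mean ± SD from one triplicate experiment.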

[3] = system: knockout parasites (PfSR25−); settings: cited from earlier work
[4] = target: P. falciparum PfSR25− (serpentine receptor 25 knockout strain); test: Comparative IC50 screening, 3D7 versus serpentine receptor 25 knockout strain; assay type: cell-based, Plasmodium falciparum; settings: 72 h, 0.0019–2 µM, Student's t test
In short: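 Asynchronous 3D7 and PfSR25− cultures (37 °C, 90% N2/5% O2/5% CO2) at 0.3% parasitaemia and 2% haematocrit were exposed for 72 h to eleven final concentrations. Controls were 0.13% DMSO and chloroquine 0.2441–250 nM. Cells were stained with SYBR Green-I (1:10,000) plus MitoTracker Deep Red (50 nM) for 20 min at 37 °C and read by flow cytometry. Survival was taken relative to DMSO, in triplicate over three experiments. IC50 ± SEM came from dose–response curves.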

P. falciparum Dd2 = settings: 2 µM; cited from earlier work
P. falciparum 3D7 [5] = assay type: cell-based, Plasmodium falciparum; settings: 2.5 nM compound alone, 48 h
P. falciparum 3D7 [6] = test: Competition of TCAMS compounds; assay type: cell-based, Plasmodium falciparum; settings: for effect on the increase in parasitaemia promoted by melatonin: 2.5 nM compound with 100 nM melatonin; for effect on the increase in parasitaemia promoted by melatonin / effect on the increase in parasitaemia promoted by serotonin: 48 h; for effect on the increase in parasitaemia promoted by serotonin: 2.5 nM compound with 250 nM serotonin; for classification on the serotonin/melatonin pathway in the parasite: from effects in presence and absence of serotonin or melatonin
In short: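 Asynchronous P. falciparum 3D7 cultures (1% parasitaemia, 2% haematocrit) were given 2.5 nM test compound with or without 250 nM serotonin or 100 nM melatonin. Incubation was 48 h at 37 °C under mixed gas, with a DMSO solvent control. Cells were stained with SYBR Green-I (1:10,000) and MitoTracker Deep Red (50 nM) for 20 min at 37 °C, then parasitaemia was read by flow cytometry. Survival is relative to solvent; triplicate, 3 independent experiments.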

HEK293 cells = test: Cytotoxicity of the compounds in HEK293 cells; assay type: cell-based, human; settings: MTT, 72 h, 0.0019–2 µM; for CC50: read-out: CC50 nM HEK293
In short: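 HEK293 cells (passages 7–12, grown in DMEM with 10% FBS and penicillin/streptomycin at 37 °C, 5% CO₂) were trypsinized and seeded at 10^4 cells/well. They were exposed to test compound or DMSO vehicle for 72 h. MTT (5 mg/mL reagent) was then added for 3 h, and the formazan was dissolved in DMSO. Absorbance was read at 570 nm and dose–response curves were fitted. Each condition was run in triplicate in 3 independent experiments.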

[7] = Plasmodium falciparum, 3D7, 72 h, read-out: IC50 (nM) 3D7, Table 1, asynchronous culture, 72 h, 0.0019–2 µM, ± standard error of the mean
[8] = read-out: IC50 (nM) 3D7, Table 1, asynchronous culture, 72 h, 0.0019–2 µM, ± standard error of the mean

Structure (SMILES): CCCN(CCC)C1CCc2cccc(O)c2C1 (stereo not drawn) [8-OH-DPAT, 8-hydroxy-N-(di-n-propyl)-aminotetralin]
IC50 (P. falciparum): 400 nM

IC50 (P. falciparum 3D7 [1]; [7]): 11.3 ± 0.7 nM
Structure (SMILES): CCN(CC)CCCC(C)Nc1ccnc2cc(Cl)ccc12 (stereo not drawn) [Chloroquine, reference compound]
ring phase parasites at the 36 h time point [2]: 0.30 ± 0.17%
parasitaemia at the 36 h time point [2]: 1.55 ± 0.87%
parasites developed into schizonts at the 24 h time point [2]: less than 0.5%
parasitaemia of knockout parasites (PfSR25−) versus wild-type (3D7) ([3]; exposure for 24 h): significantly reduced parasitaemia compared with that of wild-type parasites (3D7)

IC50 (P. falciparum 3D7 [1]; [7]): 120 ± 19.4 nM
Structure (SMILES): COc1cc2nccc(Nc3ccc(Oc4ccccc4)cc3)c2cc1OC.Cl [TCMDC-131917, Cl.COc1cc2nccc(Nc3ccc(Oc4ccccc4)cc3)c2cc1OC]
difference of IC50 between 3D7 and PfSR25− [4]: none of the compounds tested were significantly different between the two strains

IC50 (P. falciparum 3D7 [1]; [8]): 1970 ± 116 nM
Structure (SMILES): Cn1cnc(CCNC(=O)c2cccc(-c3cccc(-c4nc5cc(C(F)(F)F)ccc5[nH]4)c3)c2)c1 [TCMDC-132496, Cn1cnc(CCNC(= O)c2cccc(c2)-c2cccc(c2)-c2nc3cc(ccc3[nH]2)C(F)(F)F)c1]
inhibition of parasite development, strain Dd2 (P. falciparum Dd2): ≤ 50%

Structure (SMILES): Cc1ccc(NC(=O)Nc2ccc(Cl)c(C(F)(F)F)c2)cc1-c1ccc(C(=O)NCCN2CCOCC2)cc1 [TCMDC-133589, Cc1ccc(NC(= O)Nc2ccc(Cl)c(c2)C(F)(F)F)cc1-c1ccc(cc1)C(= O)NCCN1CCOCC1]
IC50 (P. falciparum 3D7 [1]; [8]): 1360 ± 198 nM
inhibition of parasite development, strain Dd2 (P. falciparum Dd2): ≤ 50%

IC50 (P. falciparum 3D7 [1]; [7]): 389 ± 120 nM
Structure (SMILES): COc1cccc(CCNc2nc(NCc3ccccc3)c3cc(OC)c(OC)cc3n2)c1 [TCMDC-135267, COc1cccc(CCNc2nc(NCc3ccccc3)c3cc(OC)c(OC)cc3n2)c1]
effect on parasitaemia compared with the control (P. falciparum 3D7 [5]): did not significantly affect parasitaemia compared with the control
effect on the increase in parasitaemia promoted by melatonin (P. falciparum 3D7 [6]): able to inhibit the increase in parasitaemia partially; also recorded: effective in preventing the proliferative effects of melatonin
effect on the increase in parasitaemia promoted by serotonin (P. falciparum 3D7 [6]): able to inhibit the increase in parasitaemia; also recorded: the most effective at inhibiting the proliferative effects of serotonin
classification on the serotonin/melatonin pathway in the parasite (P. falciparum 3D7 [6]): potential full antagonists of the pathway
ring phase parasites at the 36 h time point [2]: 0.44 ± 0.14%
parasitaemia at the 36 h time point [2]: 1.18 ± 0.42%
parasites developed into schizonts at the 24 h time point [2]: less than 0.5%
effect on erythrocytic cycle progression ([2]; synchronized cultures, added at 0, 12 or 24 h): prevents the progression from trophozoite to mature schizonts, but does not affect the ability of mature schizonts to egress and invade RBCs

Structure (SMILES): CN1CCN(CCCCCNc2c3ccccc3nc3ccccc23)CC1.Cl [TCMDC-137541, Cl.CN1CCN(CCCCCNc2c3ccccc3nc3ccccc23)CC1]
IC50 (P. falciparum 3D7 [1]; [7]): 165 ± 74.7 nM
inhibition of parasite development, strain Dd2 (P. falciparum Dd2): ≤ 50%

Structure (SMILES): CCOc1cc(CC)ccc1C1CCN(CCCCNC(=O)c2ccc(NC(=O)c3ccc(Cl)cc3)cc2)CC1.Cl [TCMDC-138317, Cl.CCOc1cc(CC)ccc1C1CCN(CCCCNC(= O)c2ccc(NC(= O)c3ccc(Cl)cc3)cc2)CC1]
IC50 (P. falciparum 3D7 [1]; read-out: IC50 nM 3D7, Table 2): 80.8 nM
IC50 (P. falciparum 3D7 [1]; [8]): 80.8 ± 25.9 nM
cytotoxic activity in HEK293 cells (HEK293 cells): exhibited cytotoxic activity in HEK293 cells; also recorded: toxic to mammalian HEK293 cells
CC50 (HEK293 cells): 16.6 nM

Structure (SMILES): O=C(/C=C/c1ccc(Cl)c(Cl)c1)NC1CCC(CN2CCC(c3c[nH]c4ccc(O)cc34)CC2)CC1 (stereo not drawn) [TCMDC-139494, Oc1ccc2[nH]cc(C3CCN(CC4CCC(CC4)NC(= O)\C = C\c4ccc(Cl)c(Cl)c4)CC3)c2c1]
IC50 (P. falciparum 3D7 [1]; [8]): 122 ± 21.1 nM
difference of IC50 between 3D7 and PfSR25− [4]: none of the compounds tested were significantly different between the two strains

Structure (SMILES): Cc1[nH]c2c(C)cccc2c1C1CCN(CCC2CCN(C(=O)/C=C/c3ccc(Cl)c(Cl)c3)CC2)CC1 [TCMDC-139803, Cc1[nH]c2c(C)cccc2c1C1CCN(CCC2CCN(CC2)C(= O)\C = C\c2ccc(Cl)c(Cl)c2)CC1]
IC50 (P. falciparum 3D7 [1]; [8]): 91.9 ± 18.1 nM
effect on parasitaemia compared with the control (P. falciparum 3D7 [5]): induced a significant increase in parasitaemia
effect on the increase in parasitaemia promoted by melatonin (P. falciparum 3D7 [6]): able to inhibit the increase in parasitaemia partially
effect on the increase in parasitaemia promoted by serotonin (P. falciparum 3D7 [6]): partially inhibited the increase in parasitaemia promoted by serotonin
difference of IC50 between 3D7 and PfSR25− [4]: none of the compounds tested were significantly different between the two strains

Structure (SMILES): O=C(/C=C/c1c(Cl)cccc1Cl)NC1CCC(CN2CCC(c3c[nH]c4ccccc34)CC2)CC1 (stereo not drawn) [TCMDC-139856, Clc1cccc(Cl)c1\C = C\C(= O)NC1CCC(CN2CCC(CC2)c2c[nH]c3ccccc23)CC1]
IC50 (P. falciparum 3D7 [1]; [8]): 274 ± 31.9 nM
inhibition of parasite development, strain Dd2 (P. falciparum Dd2): ≤ 50%

Structure (SMILES): O=C(/C=C/c1ccc(Cl)c(Cl)c1)N1CCC(CN2CCC(c3c[nH]c4cc(C(F)(F)F)ccc34)CC2)CC1 [TCMDC-139860, FC(F)(F)c1ccc2c(c[nH]c2c1)C1CCN(CC2CCN(CC2)C(= O)\C = C\c2ccc(Cl)c(Cl)c2)CC1]
IC50 (P. falciparum 3D7 [1]; [8]): 65.1 ± 11.6 nM
effect on parasitaemia compared with the control (P. falciparum 3D7 [5]): induced a significant increase in parasitaemia
effect on the increase in parasitaemia promoted by melatonin (P. falciparum 3D7 [6]): able to inhibit the increase in parasitaemia partially
effect on the increase in parasitaemia promoted by serotonin (P. falciparum 3D7 [6]): partially inhibited the increase in parasitaemia promoted by serotonin
difference of IC50 between 3D7 and PfSR25− [4]: none of the compounds tested were significantly different between the two strains
inhibition of parasite development, strain Dd2 (P. falciparum Dd2): ≤ 50%

Structure (SMILES): CC(Cc1ccc(NC(=O)c2ccc(CNCCc3ccccc3)cc2)cc1)NCCc1cccc(Cl)c1.Cl (stereo not drawn) [TCMDC-139867, Cl.CC(Cc1ccc(NC(= O)c2ccc(CNCCc3ccccc3)cc2)cc1)NCCc1cccc(Cl)c1]
IC50 (P. falciparum 3D7 [1]; read-out: IC50 nM 3D7, Table 2): 57.4 nM
IC50 (P. falciparum 3D7 [1]; [8]): 57.4 ± 12.2 nM
cytotoxic activity in HEK293 cells (HEK293 cells): exhibited cytotoxic activity in HEK293 cells
CC50 (HEK293 cells): 1280 nM
difference of IC50 between 3D7 and PfSR25− [4]: none of the compounds tested were significantly different between the two strains

Structure (SMILES): Cc1[nH]c2ccc(O)cc2c1C1CCN(CC2CCN(C(=O)/C=C/c3ccc(Cl)c(Cl)c3)CC2)CC1 [TCMDC-140219, Cc1[nH]c2ccc(O)cc2c1C1CCN(CC2CCN(CC2)C(= O)\C = C\c2ccc(Cl)c(Cl)c2)CC1]
IC50 (P. falciparum 3D7 [1]; [8]): 101 ± 22.9 nM
effect on parasitaemia compared with the control (P. falciparum 3D7 [5]): did not significantly affect parasitaemia compared with the control
effect on the increase in parasitaemia promoted by melatonin (P. falciparum 3D7 [6]): able to inhibit the increase in parasitaemia partially
effect on the increase in parasitaemia promoted by serotonin (P. falciparum 3D7 [6]): able to inhibit the increase in parasitaemia
classification on the serotonin/melatonin pathway in the parasite (P. falciparum 3D7 [6]): potential full antagonists of the pathway

Structure (SMILES): CC[C@H](NC(=O)c1c(CN2CCC(N3CCCCC3)CC2)c(-c2ccccc2)nc2cc(O)ccc12)c1ccccc1 [TCMDC-140381, CC[C@H](NC(= O)c1c(CN2CCC(CC2)N2CCCCC2)c(nc2cc(O)ccc12)-c1ccccc1)c1ccccc1]
reduction of P. falciparum parasitaemia by 50% (P. falciparum 3D7 [1]; at the concentrations tested (0.0019–2 µM), 72 h): could not reduce P. falciparum parasitaemia by 50%
inhibition of parasite development, strain Dd2 (P. falciparum Dd2): ≤ 50%

Structure (SMILES): O=C1Nc2cccc3c2C1(CCCCN1CCC(c2cc4ccncc4[nH]2)CC1)CCC3 (stereo not drawn) [TCMDC-141151, O = C1Nc2cccc3CCCC1(CCCCN1CCC(CC1)c1cc4ccncc4[nH]1)c23]
IC50 (P. falciparum 3D7 [1]; [8]): 459 ± 33.8 nM
inhibition of parasite development, strain Dd2 (P. falciparum Dd2): ≤ 50%

Structure (SMILES): O=c1c(NCCCN(Cc2ccc(F)cc2)c2ccccn2)c(NCc2ccncc2)c1=O [TCMDC-142310, Fc1ccc(CN(CCCNc2c(NCc3ccncc3)c(= O)c2 = O)c2ccccn2)cc1]
IC50 (P. falciparum 3D7 [1]; [8]): 100 ± 23.6 nM
effect on parasitaemia compared with the control (P. falciparum 3D7 [5]): induced a significant increase in parasitaemia
effect on the increase in parasitaemia promoted by melatonin (P. falciparum 3D7 [6]): able to inhibit the increase in parasitaemia partially
effect on the increase in parasitaemia promoted by serotonin (P. falciparum 3D7 [6]): able to inhibit the increase in parasitaemia
classification on the serotonin/melatonin pathway in the parasite (P. falciparum 3D7 [6]): potential partial agonists of this pathway in the parasite

Structure (SMILES): CCCCN(CCCC)CC(O)c1cc(Cl)cc2c1-c1ccc(Cl)cc1/C2=C/c1ccc(Cl)cc1 (stereo not drawn) [lumefantrine]
susceptibility of PfSR25− [3]: increased susceptibility

Structure (SMILES): Clc1ccc2c(N3CCN(CCCN4CCN(c5ccnc6cc(Cl)ccc56)CC4)CC3)ccnc2c1 [piperaquine]
susceptibility of PfSR25− [3]: increased susceptibility
